Results published in ChEMBL document CHEMBL1126051, “New thymidine triphosphate analogue inhibitors of human immunodeficiency virus-1 reverse transcriptase” (J Med Chem, 1992).
pKi: −log10 of the molar value.

These compounds were tested against Human immunodeficiency virus type 1 reverse transcriptase (Human immunodeficiency virus 1, UniProt Q72547) (assay: The compound was tested for the inhibition of human immunodeficiency virus-1 reverse transcriptase(HIV-1 RT).).
Method in brief: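 Ki by kinetics: HIV-1 RT p66 at 60 ng/mL with 0.4 μM poly(rA)-oligo(dT), inhibitor, and [3H]TTP varied over 4-20 μM, in pH 8.0 Tris buffer with 6 mM MgCl2, 8 mM DTT, 80 mM KCl. Incubated 37 °C for 30 min, then EDTA quench. 3H incorporation counted on DE-81 paper; Ki taken from double-reciprocal plots.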

With `Cc1cn([C@H]2C[C@@H](O)[C@@H](OP(=O)(O)NP(=O)(O)NP(=O)(O)O)O2)c(=O)[nH]c1=O` as the compound, how does the pKi read?
The pKi was 4.72.

How did the pKi turn out when `Cc1cn([C@H]2CC[C@@H](OP(=O)(O)NP(=O)(O)OP(=O)(O)O)O2)c(=O)[nH]c1=O` was run?
Its pKi is 4.82.

With `Cc1cn([C@H]2C[C@@H](N=[N+]=[N-])[C@@H](OP(=O)(O)NP(=O)(O)OP(=O)(O)O)O2)c(=O)[nH]c1=O` as the compound, how does the pKi read?
Its pKi is 4.66.
